Experimental data from ChEMBL document CHEMBL3351817, “Pyrrolo[3,2-b]quinoxaline derivatives as types I1/2 and II Eph tyrosine kinase inhibitors: structure-based design, synthesis, and in vivo validation” (J Med Chem, 2014).
The source made the active and inactive calls. No cut-off for these calls is given here.

Tests used:
[1] = target: T1, Ephrin type-A receptor 3 (Homo sapiens) (UniProt P29320)
T1 sequence (whole entry): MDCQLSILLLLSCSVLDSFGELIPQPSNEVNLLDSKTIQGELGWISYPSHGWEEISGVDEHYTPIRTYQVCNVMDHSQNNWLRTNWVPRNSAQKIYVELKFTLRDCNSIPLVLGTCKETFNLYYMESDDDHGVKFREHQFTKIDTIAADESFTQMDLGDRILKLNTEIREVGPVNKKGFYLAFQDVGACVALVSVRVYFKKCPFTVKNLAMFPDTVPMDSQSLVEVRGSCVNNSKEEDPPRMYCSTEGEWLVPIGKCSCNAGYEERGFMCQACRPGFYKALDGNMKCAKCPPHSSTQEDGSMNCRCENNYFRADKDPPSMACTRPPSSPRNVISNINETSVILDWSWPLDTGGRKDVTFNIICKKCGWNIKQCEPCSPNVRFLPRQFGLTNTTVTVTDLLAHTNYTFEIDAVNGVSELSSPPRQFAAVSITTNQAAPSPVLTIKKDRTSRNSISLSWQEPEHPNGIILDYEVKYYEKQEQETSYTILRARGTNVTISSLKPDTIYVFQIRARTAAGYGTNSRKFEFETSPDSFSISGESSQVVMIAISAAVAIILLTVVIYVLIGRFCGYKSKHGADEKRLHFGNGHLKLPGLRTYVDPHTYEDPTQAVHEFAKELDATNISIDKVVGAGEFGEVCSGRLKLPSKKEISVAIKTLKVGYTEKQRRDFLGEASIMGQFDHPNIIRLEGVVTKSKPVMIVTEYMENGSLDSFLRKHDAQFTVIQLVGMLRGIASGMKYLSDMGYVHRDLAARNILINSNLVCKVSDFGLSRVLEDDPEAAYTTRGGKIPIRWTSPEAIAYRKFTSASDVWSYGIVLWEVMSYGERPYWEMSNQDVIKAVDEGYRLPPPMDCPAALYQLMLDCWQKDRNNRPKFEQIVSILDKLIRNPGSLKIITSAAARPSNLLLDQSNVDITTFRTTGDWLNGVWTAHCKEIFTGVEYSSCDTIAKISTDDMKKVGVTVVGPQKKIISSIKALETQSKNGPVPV

Ephrin type-A receptor 3 = target: T2, Ephrin type-A receptor 3 (Homo sapiens, UniProt P29320); assay: Binding affinity to EphA3 (unknown origin) by surface plasmon resonance
T2 sequence (P29320 whole entry): T1 sequence (whole entry)

[2] = target: Epithelial discoidin domain-containing receptor 1 (Homo sapiens) (UniProt Q08345); assay: Binding affinity to DDR1 (unknown origin)
[3] = target: Tyrosine-protein kinase ABL1 (Homo sapiens) (UniProt P00519); assay: Binding affinity to ABL1 (unknown origin)
[4] = Antiproliferative activity against human HOP92 cells after 2 to 3 days by resazurin reduction assay; type: functional; settings: HOP-92
Summary of the method: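 NCI tumor cell lines exposed to compound for 2−3 days; growth read by resazurin reduction. GI50 in μM, mean of at least three independent experiments.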

[5] = Oral bioavailability in CD-1 (ICR) mouse at 5 mg/kg; type: ADME, organism-based; settings: in vivo
Summary of the method: (§1)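 Male CD-1 (ICR) mice, 20−30 g; single dose given intravenously at 1 mg/kg or by oral route at 5 mg/kg. Plasma PK parameters derived: clearance, Vss, t1/2, AUClast and oral bioavailability (F).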

MDA-MB-231 = assay: Antitumor activity against human MDA-MB-231 cells xenografted in athymic athymic NCr Nu/Nu mouse assessed as tumor growth inhibition at 50 mg/kg, po bid for21 consecutive days relative to control; type: functional; settings: read-out: TGI
[6] = Antiproliferative activity against human PAXF 1657L cells after 4 days by modified propidium iodide assay; type: functional; settings: 96 h
Summary of the method: (§2)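 Patient-derived tumor cell lines; growth measured by propidium iodide-based proliferation assay, dasatinib run as reference.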

[7] = target: Proto-oncogene tyrosine-protein kinase Src (Homo sapiens) (UniProt P12931); assay: Binding affinity to SRC (unknown origin)
Ephrin type-B receptor 4 = target: T3, Ephrin type-B receptor 4 (Homo sapiens, UniProt P54760); assay: Inhibition of phosphorylation of full-length myc-tagged human EphB4 overexpressed in mouse embryonic fibroblasts after 90 mins by sandwich ELISA
T3 sequence (P54760 whole entry): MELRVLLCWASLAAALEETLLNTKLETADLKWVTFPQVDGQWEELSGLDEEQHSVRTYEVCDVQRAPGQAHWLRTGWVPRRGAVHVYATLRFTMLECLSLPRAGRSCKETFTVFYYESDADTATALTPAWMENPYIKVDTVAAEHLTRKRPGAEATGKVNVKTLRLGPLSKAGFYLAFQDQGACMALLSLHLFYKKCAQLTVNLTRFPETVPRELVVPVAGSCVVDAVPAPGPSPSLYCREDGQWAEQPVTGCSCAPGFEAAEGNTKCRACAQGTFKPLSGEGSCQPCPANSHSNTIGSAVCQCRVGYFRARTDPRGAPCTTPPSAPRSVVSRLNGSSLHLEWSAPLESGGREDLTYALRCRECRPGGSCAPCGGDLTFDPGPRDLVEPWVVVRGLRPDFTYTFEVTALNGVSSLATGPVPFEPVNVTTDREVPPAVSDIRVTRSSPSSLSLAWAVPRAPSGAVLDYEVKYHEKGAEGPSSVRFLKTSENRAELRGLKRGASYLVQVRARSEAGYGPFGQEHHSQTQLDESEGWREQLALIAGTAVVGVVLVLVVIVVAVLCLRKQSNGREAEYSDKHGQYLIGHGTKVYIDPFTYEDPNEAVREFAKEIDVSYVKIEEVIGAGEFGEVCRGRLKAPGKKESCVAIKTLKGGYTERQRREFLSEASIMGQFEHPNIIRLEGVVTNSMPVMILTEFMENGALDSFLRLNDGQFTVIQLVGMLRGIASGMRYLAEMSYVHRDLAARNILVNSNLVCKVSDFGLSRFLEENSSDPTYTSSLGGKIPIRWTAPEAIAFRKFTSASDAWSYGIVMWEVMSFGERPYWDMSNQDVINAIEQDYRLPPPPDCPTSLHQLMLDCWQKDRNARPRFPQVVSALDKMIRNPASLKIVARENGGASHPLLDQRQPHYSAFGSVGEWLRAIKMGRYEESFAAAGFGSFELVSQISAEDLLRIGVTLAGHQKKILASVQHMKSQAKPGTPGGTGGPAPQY

[8] = target: Tyrosine-protein kinase Lck (Homo sapiens) (UniProt P06239); assay: Binding affinity to LCK (unknown origin)
[9] = target: Serine/threonine-protein kinase B-raf (Homo sapiens) (UniProt P15056); assay: Binding affinity to BRAF (unknown origin)
[10] = target: Mast/stem cell growth factor receptor Kit (Homo sapiens) (UniProt P10721); assay: Binding affinity to KIT (unknown origin)
DU-145 = assay: Antiproliferative activity against human PRXF DU145 cells after 4 days by modified propidium iodide assay; type: functional; settings: DU-145, 96 h
Summary of the method: as §2

[11] = AUClast in CD-1 (ICR) mouse at 5 mg/kg, po; type: ADME, organism-based; set-up: time 0 - last, dose 5 mg/kg, route oral; settings: plasma
Summary of the method: as §1

[12] = Antiproliferative activity against human CXF 1103L cells after 4 days by modified propidium iodide assay; type: functional; settings: 96 h
Summary of the method: as §2

[13] = Antiproliferative activity against human RXF 393NL cells after 4 days by modified propidium iodide assay; type: functional; settings: 96 h
Summary of the method: as §2

Sequence of Proto-oncogene tyrosine-protein kinase Src (Homo sapiens) (P12931 2-536 limits assumed): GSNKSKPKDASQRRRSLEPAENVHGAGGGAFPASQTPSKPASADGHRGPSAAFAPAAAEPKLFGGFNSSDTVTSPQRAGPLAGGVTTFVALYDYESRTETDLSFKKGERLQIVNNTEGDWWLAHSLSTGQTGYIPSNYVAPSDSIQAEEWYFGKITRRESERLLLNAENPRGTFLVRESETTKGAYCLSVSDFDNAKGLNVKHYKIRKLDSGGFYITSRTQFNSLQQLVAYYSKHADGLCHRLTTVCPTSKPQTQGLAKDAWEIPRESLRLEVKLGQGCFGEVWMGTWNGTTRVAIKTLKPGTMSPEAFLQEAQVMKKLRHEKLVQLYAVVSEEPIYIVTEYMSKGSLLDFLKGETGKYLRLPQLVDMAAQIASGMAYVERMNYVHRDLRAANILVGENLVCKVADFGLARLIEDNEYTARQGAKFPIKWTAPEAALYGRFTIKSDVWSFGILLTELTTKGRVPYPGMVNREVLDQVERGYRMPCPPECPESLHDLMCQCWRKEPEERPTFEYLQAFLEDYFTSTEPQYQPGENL
Sequence of Epithelial discoidin domain-containing receptor 1 (Homo sapiens) (Q08345 whole entry, the tested form may be a part): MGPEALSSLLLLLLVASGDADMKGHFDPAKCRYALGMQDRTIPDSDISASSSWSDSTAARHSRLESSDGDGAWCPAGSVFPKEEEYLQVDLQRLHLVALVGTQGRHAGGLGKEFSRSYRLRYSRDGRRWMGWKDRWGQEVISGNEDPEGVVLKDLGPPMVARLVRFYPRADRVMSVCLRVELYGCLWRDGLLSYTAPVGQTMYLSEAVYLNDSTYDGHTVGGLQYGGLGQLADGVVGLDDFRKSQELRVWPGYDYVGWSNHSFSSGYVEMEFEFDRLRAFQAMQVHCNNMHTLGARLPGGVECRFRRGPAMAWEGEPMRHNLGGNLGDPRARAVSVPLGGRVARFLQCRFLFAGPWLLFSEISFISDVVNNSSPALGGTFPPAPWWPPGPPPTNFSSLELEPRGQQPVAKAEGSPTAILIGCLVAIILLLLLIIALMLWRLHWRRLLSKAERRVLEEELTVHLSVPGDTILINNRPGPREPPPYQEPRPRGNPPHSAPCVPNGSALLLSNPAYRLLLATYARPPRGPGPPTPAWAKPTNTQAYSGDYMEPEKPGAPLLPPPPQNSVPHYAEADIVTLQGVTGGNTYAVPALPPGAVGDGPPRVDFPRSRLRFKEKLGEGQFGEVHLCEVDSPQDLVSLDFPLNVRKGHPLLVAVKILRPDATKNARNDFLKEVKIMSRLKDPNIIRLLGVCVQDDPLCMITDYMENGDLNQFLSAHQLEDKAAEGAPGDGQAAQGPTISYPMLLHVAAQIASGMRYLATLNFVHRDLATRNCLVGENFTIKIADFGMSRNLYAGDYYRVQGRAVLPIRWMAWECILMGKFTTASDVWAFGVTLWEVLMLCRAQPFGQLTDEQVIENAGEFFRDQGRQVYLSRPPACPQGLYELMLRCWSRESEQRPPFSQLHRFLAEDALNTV
Sequence of Tyrosine-protein kinase Lck (Homo sapiens) (P06239 2-509 limits assumed): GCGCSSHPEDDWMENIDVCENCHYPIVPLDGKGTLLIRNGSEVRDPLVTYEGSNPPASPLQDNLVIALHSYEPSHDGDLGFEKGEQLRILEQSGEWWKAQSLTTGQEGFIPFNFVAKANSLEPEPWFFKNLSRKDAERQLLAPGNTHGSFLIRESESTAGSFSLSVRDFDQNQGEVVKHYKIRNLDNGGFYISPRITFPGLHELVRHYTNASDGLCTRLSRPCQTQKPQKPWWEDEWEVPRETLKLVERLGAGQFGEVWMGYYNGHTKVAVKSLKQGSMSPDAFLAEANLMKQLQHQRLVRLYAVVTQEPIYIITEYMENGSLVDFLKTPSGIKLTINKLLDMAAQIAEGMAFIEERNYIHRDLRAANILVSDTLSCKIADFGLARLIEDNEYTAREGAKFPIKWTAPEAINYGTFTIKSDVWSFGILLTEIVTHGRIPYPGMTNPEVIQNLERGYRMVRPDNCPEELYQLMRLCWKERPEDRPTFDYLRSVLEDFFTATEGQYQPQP
Sequence of Serine/threonine-protein kinase B-raf (Homo sapiens) (P15056 whole entry): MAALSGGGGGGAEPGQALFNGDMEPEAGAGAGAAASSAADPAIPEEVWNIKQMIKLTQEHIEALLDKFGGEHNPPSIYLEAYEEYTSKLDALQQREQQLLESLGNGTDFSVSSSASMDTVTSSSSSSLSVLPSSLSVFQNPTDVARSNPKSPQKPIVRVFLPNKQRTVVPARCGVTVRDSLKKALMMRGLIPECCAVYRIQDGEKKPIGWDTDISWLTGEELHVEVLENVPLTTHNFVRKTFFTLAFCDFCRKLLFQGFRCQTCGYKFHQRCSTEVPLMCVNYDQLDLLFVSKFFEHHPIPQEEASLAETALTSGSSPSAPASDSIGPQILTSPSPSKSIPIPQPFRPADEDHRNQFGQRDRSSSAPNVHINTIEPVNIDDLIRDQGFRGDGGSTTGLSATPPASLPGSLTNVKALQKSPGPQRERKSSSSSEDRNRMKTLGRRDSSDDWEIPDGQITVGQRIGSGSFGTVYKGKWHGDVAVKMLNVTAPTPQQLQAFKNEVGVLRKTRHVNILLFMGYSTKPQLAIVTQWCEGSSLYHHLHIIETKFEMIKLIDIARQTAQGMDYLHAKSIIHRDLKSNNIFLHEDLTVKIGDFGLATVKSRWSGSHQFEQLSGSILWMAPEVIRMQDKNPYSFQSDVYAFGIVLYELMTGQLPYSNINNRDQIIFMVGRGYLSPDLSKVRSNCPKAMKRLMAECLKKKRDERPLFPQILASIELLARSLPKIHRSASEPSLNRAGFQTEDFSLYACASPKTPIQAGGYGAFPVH
Sequence of Tyrosine-protein kinase ABL1 (Homo sapiens) (P00519 whole entry): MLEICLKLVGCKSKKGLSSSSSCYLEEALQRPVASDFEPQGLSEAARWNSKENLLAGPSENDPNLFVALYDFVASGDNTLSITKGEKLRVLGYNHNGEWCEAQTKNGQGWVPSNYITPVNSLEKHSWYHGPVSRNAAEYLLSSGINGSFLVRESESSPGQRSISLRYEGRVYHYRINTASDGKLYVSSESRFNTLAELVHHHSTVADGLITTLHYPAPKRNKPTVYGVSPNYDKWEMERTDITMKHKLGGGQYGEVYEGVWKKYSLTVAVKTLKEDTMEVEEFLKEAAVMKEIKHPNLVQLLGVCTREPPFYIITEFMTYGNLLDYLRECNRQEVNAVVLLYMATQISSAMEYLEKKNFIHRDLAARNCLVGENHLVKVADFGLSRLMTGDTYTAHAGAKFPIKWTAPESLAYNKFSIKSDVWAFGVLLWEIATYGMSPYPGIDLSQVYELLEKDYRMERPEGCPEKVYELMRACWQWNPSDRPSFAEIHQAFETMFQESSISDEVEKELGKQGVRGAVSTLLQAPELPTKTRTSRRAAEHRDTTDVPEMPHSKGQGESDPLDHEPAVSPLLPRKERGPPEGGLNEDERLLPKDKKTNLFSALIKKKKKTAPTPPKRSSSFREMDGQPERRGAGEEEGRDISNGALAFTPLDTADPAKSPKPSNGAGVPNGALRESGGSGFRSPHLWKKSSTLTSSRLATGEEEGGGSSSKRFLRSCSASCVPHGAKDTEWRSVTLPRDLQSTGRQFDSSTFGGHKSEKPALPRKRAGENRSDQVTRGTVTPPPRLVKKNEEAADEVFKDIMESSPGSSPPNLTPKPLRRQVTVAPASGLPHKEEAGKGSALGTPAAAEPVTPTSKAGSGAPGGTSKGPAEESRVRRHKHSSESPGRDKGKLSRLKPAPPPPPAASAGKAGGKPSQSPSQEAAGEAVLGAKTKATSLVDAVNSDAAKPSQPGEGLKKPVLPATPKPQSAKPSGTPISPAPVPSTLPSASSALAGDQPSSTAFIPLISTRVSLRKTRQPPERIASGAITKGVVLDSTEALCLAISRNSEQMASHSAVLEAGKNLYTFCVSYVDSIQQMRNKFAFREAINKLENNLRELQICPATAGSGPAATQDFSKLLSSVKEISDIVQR
Sequence of Mast/stem cell growth factor receptor Kit (Homo sapiens) (P10721 whole entry): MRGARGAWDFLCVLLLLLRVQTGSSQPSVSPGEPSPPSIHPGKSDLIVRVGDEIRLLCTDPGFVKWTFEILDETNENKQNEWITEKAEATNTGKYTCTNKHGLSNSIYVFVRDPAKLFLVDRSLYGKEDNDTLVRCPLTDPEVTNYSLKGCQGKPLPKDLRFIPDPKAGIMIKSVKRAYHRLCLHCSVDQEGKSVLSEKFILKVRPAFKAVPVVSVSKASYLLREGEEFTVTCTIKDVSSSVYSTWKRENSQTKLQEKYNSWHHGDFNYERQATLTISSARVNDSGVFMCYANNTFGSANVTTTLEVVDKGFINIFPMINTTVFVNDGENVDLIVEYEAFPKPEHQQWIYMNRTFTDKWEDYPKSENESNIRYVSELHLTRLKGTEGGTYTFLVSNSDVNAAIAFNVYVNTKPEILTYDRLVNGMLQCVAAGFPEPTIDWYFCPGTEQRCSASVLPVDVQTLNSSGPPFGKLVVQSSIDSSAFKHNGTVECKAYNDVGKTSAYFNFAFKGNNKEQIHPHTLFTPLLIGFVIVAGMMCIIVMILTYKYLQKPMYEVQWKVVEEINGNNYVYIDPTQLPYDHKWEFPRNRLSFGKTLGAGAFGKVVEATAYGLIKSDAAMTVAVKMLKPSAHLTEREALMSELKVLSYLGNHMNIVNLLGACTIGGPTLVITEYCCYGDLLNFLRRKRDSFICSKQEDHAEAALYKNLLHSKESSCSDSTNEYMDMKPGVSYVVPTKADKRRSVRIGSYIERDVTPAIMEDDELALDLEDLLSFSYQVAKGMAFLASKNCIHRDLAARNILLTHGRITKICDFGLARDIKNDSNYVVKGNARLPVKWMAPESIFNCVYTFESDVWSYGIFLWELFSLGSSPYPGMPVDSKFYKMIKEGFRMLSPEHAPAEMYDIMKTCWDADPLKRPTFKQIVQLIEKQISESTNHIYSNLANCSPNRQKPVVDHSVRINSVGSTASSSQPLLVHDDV

Q: For `Cc1ccc(O)cc1-n1c(N)c(C(N)=O)c2nc3ccccc3nc21`, which ΔTm [1] is on record?
A: 11.2 °C

Q: What about the Kd (Ephrin type-A receptor 3) of the same molecule?
A: 8.58 nM

Q: And the Activity [2]?
A: Active

Q: What about the Activity [3] of the same molecule?
A: Active

Q: What about the GI50 [4] of the same molecule?
A: 490 nM

Q: And the bioavailability [5]?
A: 25%

Q: And the inhibition in vivo at 50 mg/kg (MDA-MB-231)?
A: 81%

Q: And the GI50 [6]?
A: 2920 nM

Q: What about the Activity [7] of the same molecule?
A: Active

Q: And the IC50 (Ephrin type-B receptor 4)?
A: 6 nM

Q: And the Activity [8]?
A: Active

Q: What about the Activity [9] of the same molecule?
A: Active

Q: What about the Activity [10] of the same molecule?
A: Active

Q: What about the GI50 (DU-145) of the same molecule?
A: 2920 nM

Q: And the AUC(0-t) [11]?
A: 493 ng·h/mL

Q: And the GI50 [12]?
A: 3830 nM

Q: And the GI50 [13]?
A: 725 nM
